Key:
JAK3/JAK1 = JAK3/JAK1 (Homo sapiens, UniProt P23458+P52333); assay: Inhibition of JAK1/JAK3 in human PBMC assessed as decrease in IL2-induced STAT5 phosphorylation in CD3+ T cells preincubated for 1 hr followed by stimulation with IL2 for 15 mins by flow cytometry; type: cell-based
How it was run: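 Human cytokine signalling assay: IL-2 stimulation (JAK1/JAK3), with STAT5 phosphorylation in CD3⁺ T-cells measured as the end point. Read as IC50; mean of at least three separate experiments.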

[1] = biological target: T1, Tyrosine-protein kinase JAK3 (Homo sapiens, UniProt P52333); assay: Inhibition of fluorescein labeled probe binding to human recombinant JAK3 JH1 domain incubated for 1 hr by HTRF assay
T1 sequence (P52333 whole entry): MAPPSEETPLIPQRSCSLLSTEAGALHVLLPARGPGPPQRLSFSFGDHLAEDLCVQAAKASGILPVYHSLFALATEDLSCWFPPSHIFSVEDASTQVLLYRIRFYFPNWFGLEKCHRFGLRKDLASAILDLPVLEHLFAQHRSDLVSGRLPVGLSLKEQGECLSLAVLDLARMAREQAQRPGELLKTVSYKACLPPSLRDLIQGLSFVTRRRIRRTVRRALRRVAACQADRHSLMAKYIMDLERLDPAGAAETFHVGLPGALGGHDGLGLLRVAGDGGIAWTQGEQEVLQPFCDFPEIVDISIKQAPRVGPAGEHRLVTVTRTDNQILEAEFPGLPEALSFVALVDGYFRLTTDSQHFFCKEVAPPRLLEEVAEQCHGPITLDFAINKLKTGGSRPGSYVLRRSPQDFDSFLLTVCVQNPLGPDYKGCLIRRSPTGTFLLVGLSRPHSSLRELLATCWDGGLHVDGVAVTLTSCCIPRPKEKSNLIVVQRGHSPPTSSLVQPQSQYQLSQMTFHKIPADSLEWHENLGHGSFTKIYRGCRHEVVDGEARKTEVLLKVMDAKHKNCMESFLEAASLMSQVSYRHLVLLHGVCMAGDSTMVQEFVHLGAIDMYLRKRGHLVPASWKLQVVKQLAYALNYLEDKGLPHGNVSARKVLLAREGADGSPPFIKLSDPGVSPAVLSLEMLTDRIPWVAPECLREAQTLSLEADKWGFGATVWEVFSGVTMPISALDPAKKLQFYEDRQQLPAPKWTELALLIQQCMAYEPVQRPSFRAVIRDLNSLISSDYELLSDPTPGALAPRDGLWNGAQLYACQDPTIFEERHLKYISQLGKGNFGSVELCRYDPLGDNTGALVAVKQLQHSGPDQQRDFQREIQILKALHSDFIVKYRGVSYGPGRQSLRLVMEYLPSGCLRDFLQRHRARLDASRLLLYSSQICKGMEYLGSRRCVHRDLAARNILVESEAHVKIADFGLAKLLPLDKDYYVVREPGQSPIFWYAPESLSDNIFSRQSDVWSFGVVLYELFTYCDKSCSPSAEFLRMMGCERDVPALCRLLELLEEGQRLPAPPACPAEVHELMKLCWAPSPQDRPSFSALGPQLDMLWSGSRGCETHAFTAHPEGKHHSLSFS
How it was run: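 HTRF competition binding assay: displacement of a fluorescent probe from human recombinant JAK3 JH1 domain. IC50 for 50% inhibition of HTRF signal derived by nonlinear regression.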

[2] = biological target: Tyrosine-protein kinase JAK2 (Homo sapiens, UniProt O60674); assay: Inhibition of JAK2 in GM-CSF-stimulated human TF-1 cells; type: cell-based
Tyrosine-protein kinase JAK2, sequence (O60674 whole entry): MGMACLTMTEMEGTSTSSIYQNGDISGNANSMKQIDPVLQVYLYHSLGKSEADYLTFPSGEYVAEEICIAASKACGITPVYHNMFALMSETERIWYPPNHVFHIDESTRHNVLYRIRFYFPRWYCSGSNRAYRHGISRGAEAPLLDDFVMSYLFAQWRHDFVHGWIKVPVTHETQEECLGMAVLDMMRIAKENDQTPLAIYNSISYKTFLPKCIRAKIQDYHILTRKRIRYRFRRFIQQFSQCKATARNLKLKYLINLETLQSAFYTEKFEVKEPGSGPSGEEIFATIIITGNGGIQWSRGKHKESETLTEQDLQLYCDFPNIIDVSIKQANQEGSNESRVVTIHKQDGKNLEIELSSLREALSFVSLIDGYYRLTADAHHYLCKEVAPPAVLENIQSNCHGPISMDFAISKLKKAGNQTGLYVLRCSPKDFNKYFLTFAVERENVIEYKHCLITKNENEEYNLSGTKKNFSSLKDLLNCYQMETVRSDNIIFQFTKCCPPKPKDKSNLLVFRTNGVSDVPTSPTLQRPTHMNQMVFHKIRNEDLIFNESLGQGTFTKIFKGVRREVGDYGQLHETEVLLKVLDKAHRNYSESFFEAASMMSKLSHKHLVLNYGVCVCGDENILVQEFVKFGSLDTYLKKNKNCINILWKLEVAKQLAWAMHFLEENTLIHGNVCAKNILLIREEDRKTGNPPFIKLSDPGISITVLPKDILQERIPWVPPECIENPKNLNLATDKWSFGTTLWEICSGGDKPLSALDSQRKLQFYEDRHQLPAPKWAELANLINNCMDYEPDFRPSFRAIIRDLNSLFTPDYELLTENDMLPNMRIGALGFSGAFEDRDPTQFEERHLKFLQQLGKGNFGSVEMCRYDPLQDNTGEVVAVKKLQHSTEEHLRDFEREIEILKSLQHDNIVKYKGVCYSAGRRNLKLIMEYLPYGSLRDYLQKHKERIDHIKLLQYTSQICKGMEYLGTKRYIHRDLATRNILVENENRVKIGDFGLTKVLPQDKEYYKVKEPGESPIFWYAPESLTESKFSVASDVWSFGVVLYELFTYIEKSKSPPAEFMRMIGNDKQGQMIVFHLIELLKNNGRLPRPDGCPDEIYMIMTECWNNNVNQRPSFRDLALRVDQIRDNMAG

JAK3/JAK1, sequence (P23458 whole entry, one chain of several): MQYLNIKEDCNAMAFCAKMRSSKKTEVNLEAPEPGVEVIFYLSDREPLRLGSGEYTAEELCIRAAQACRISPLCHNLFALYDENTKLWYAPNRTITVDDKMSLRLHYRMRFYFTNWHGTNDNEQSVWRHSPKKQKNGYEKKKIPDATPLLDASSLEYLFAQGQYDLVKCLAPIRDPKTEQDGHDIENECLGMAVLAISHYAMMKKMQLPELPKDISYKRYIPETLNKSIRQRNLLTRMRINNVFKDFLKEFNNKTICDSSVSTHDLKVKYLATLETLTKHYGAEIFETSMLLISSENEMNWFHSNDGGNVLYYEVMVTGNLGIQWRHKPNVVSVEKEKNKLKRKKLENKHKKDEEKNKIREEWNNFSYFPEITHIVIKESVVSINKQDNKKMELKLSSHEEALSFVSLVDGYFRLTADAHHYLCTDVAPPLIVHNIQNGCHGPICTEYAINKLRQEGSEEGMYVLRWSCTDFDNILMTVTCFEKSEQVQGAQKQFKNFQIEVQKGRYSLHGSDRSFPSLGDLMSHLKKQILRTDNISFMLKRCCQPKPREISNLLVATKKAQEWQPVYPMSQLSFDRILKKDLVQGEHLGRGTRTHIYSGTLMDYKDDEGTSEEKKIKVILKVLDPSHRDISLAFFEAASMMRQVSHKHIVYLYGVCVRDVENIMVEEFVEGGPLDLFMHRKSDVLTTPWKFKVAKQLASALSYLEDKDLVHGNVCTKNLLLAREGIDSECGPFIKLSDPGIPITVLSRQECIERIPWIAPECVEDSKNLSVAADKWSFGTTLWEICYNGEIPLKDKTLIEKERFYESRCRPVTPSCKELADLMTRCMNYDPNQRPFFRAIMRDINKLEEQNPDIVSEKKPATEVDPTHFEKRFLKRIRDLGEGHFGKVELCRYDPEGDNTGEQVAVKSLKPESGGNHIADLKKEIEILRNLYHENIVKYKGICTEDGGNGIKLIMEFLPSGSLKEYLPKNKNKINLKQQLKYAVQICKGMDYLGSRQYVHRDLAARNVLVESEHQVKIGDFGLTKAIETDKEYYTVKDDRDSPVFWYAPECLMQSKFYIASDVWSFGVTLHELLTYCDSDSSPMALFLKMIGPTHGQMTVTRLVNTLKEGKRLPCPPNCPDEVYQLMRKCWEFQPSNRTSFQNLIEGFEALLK

## [2H]C([2H])([2H])NC(=O)c1nnc(Nc2ccccn2)cc1Nc1ccccc1S(C)(=O)=O
JAK3/JAK1
  IC50: 5.7 µM
[1]
  IC50: > 10 µM
[2]
  IC50: 2700 nM
